According to ChEMBL document CHEMBL3351600, “Sulfur, selenium and tellurium pseudopeptides: synthesis and biological evaluation” (Bioorg Med Chem, 2014):

What was measured:
NCI-H460 = assay: Growth inhibition of human NCI-H460 cells after 48 hrs; type: functional; conditions: NCI-H460, 48 h, read-out: pLC50 (the source's name) (converted)
Summary of the method: (§1)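 NCI-60 human tumour cell line panel screen run at the US National Cancer Institute under its standard cytotoxicity protocol. It covers leukaemia, NSCLC, colon, CNS, melanoma, ovarian, renal, prostate and breast lines. An initial single-dose test was followed by five-dose testing with 48 h compound exposure.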

[1] = Growth inhibition of human MOLT4 cells after 48 hrs; type: functional; conditions: MOLT-4, 48 h; summary of the method: as §1
Pseudomonas aeruginosa = assay: Antimicrobial activity against Pseudomonas aeruginosa assessed as inhibition at 20 ug/6 mm disk after 1 to 2 days by agar diffusion assay; type: functional
Summary of the method: (§2)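 Standard agar diffusion: 6-mm paper disks loaded with 20 µg of compound were placed on inoculated plates. Inhibition-zone diameter (mm) was read after 1 and 2 days of growth.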

[2] = Cytotoxicity against human fibroblasts assessed as cell viability after 24 hrs incubation by MTT assay; type: cell-based; conditions: Fibroblast
Summary of the method: (§3)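 Cell lines came from DSMZ; primary human fibroblasts served as non-cancer controls. Cells were grown in medium with 10% FCS, seeded at 50,000 cells/ml, and grown 2 days at 37 °C, 10% CO2. Serial dilutions were then added for 24 h. MTT (final 0.5 mg/ml) was added for 2 h. Formazan was pelleted, PBS-washed, dissolved in isopropanol/0.4% HCl and read at 590 nm. Two parallel experiments were run. IC50 was taken as the concentration giving 50% of untreated-control absorbance.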

SNB-75 = assay: Growth inhibition of human SNB75 cells after 48 hrs; type: functional; conditions: SNB-75, 48 h
Summary of the method: (§4)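 Run by the NCI 58-cell-line screen under its standard cytotoxicity protocol. Compounds were first tested at a single dose, then at five doses. Cells were exposed to compound for 48 h.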

A-431 = assay: Cytotoxicity against human A431 cells assessed as cell viability after 24 hrs incubation by MTT assay; type: functional, cell-based; conditions: A-431, 24 h; summary of the method: as §3
KM12 = assay: Growth inhibition of human KM12 cells after 48 hrs; type: functional; conditions: KM12, 48 h; summary of the method: as §1
SN12C = assay: Growth inhibition of human SN12C cells after 48 hrs; type: functional; summary of the method: as §4
Escherichia coli = assay: Antimicrobial activity against Escherichia coli tolC assessed as inhibition at 20 ug/6 mm disk after 1 to 2 days by agar diffusion assay; type: functional; summary of the method: as §2
MDA-MB-468 = assay: Growth inhibition of human MDA-MB-468 cells after 48 hrs; type: functional; conditions: MDA-MB-468, 48 h; summary of the method: as §1
SF-268 = assay: Growth inhibition of human SF268 cells after 48 hrs; type: functional; conditions: SF-268, 48 h; summary of the method: as §1
MCF7 = assay: Growth inhibition of human MCF7 cells after 48 hrs; type: functional; conditions: MCF7, 48 h; summary of the method: as §1
Staphylococcus aureus = assay: Antimicrobial activity against Staphylococcus aureus assessed as inhibition at 20 ug/6 mm disk after 1 to 2 days by agar diffusion assay; type: functional; summary of the method: as §2
A498 = assay: Growth inhibition of human A498 cells after 48 hrs; type: functional; conditions: A498, 48 h; summary of the method: as §1
IGROV-1 = assay: Growth inhibition of human IGROV1 cells after 48 hrs; type: functional; conditions: IGROV-1, 48 h; summary of the method: as §1
[3] = Growth inhibition of human EKVX cells after 48 hrs; type: functional; summary of the method: as §1
NCI-H23 = assay: Growth inhibition of human NCI-H23 cells after 48 hrs; type: functional; conditions: NCI-H23, 48 h, read-out: pLC50 (the source's name) (converted); summary of the method: as §1
SK-OV-3 = assay: Growth inhibition of human SKOV3 cells after 48 hrs; type: functional; conditions: SK-OV-3, 48 h; summary of the method: as §4
[4] = Growth inhibition of human HCC2998 cells after 48 hrs; type: functional; conditions: HCC 2998, 48 h; summary of the method: as §1
[5] = Growth inhibition of human SF295 cells after 48 hrs; type: functional; conditions: SF-295, 48 h, read-out: pLC50 (the source's name) (converted); summary of the method: as §1
SK-MEL-5 = assay: Growth inhibition of human SK-MEL-5 cells after 48 hrs; type: functional; conditions: SK-MEL-5, 48 h; summary of the method: as §4
[6] = Growth inhibition of human OVCAR3 cells after 48 hrs; type: functional; conditions: OVCAR-3, 48 h; summary of the method: as §1
[7] = Growth inhibition of human BT549 cells after 48 hrs; type: functional; conditions: BT-549, 48 h; summary of the method: as §1
[8] = Growth inhibition of human OVCAR5 cells after 48 hrs; type: functional; conditions: OVCAR-5, 48 h; summary of the method: as §1
SK-MEL-2 = assay: Growth inhibition of human SK-MEL-2 cells after 48 hrs; type: functional; conditions: SK-MEL-2, 48 h; summary of the method: as §1
Candida albicans = assay: Antimicrobial activity against Candida albicans assessed as inhibition at 20 ug/6 mm disk after 1 to 2 days by agar diffusion assay; type: functional; summary of the method: as §2
DU-145 = assay: Growth inhibition of human DU145 cells after 48 hrs; type: functional; conditions: DU-145, 48 h; summary of the method: as §1
SNB-19 = assay: Growth inhibition of human SNB19 cells after 48 hrs; type: functional; conditions: SNB-19, 48 h, read-out: pLC50 (the source's name) (converted); summary of the method: as §4
NCI-H226 = assay: Growth inhibition of human NCI-H226 cells after 48 hrs; type: functional; conditions: NCI-H226, 48 h; summary of the method: as §1
[9] = Growth inhibition of human OVCAR8 cells after 48 hrs; type: functional; conditions: OVCAR-8, 48 h; summary of the method: as §1
SK-MEL-28 = assay: Growth inhibition of human SK-MEL-28 cells after 48 hrs; type: functional; conditions: SK-MEL-28, 48 h; summary of the method: as §1
[10] = read-out: pLC50 (the source's name) (converted)

Q: With `COc1ccc(N(CC(=O)NCCC[Te]c2ccccc2)C(=O)CCSC2=C(C)C(=O)c3ccccc3C2=O)cc1` as the molecule, how does the CC50 (NCI-H460) read?
A: 4.68 µM

Q: What about the GI50 [1] of the same molecule?
A: 0.537 µM

Q: And the CC50 [1, 10]?
A: > 100 µM

Q: And the TGI ([1]; read-out: pTGI (converted))?
A: 3.55 µM

Q: And the “diameter of the inhibition zone (DIZ)” value (Pseudomonas aeruginosa)?
A: 0 mm

Q: What about the IC50 [2] of the same molecule?
A: 4 µM

Q: And the GI50 (SNB-75)?
A: 1.82 µM

Q: And the CC50 (SNB-75; [10])?
A: 45.7 µM

Q: And the TGI (SNB-75; read-out: pTGI (converted))?
A: 6.92 µM

Q: What about the IC50 (A-431) of the same molecule?
A: 1 µM

Q: And the GI50 (KM12)?
A: 0.417 µM

Q: What about the CC50 (KM12; [10]) of the same molecule?
A: 5.13 µM

Q: What about the TGI (KM12; read-out: pTGI (converted)) of the same molecule?
A: 1.51 µM

Q: What about the LC50 (SN12C) of the same molecule?
A: 23.4 µM

Q: And the “diameter of the inhibition zone (DIZ)” value (Escherichia coli)?
A: 12 mm

Q: What about the GI50 (MDA-MB-468) of the same molecule?
A: 1.66 µM

Q: And the LC50 (MDA-MB-468)?
A: 6.76 µM

Q: And the TGI (MDA-MB-468; read-out: pTGI (converted))?
A: 3.39 µM

Q: What about the GI50 (SF-268) of the same molecule?
A: 0.468 µM

Q: What about the CC50 (SF-268; [10]) of the same molecule?
A: 5.5 µM

Q: What about the TGI (SF-268; read-out: pTGI (converted)) of the same molecule?
A: 1.86 µM

Q: What about the GI50 (MCF7) of the same molecule?
A: 0.49 µM

Q: And the LC50 (concentration killing 50% of cells) (MCF7)?
A: 75.9 µM

Q: And the TGI (MCF7; read-out: pTGI (converted))?
A: 12 µM

Q: What about the “diameter of the inhibition zone (DIZ)” value (Staphylococcus aureus) of the same molecule?
A: 11 mm

Q: And the GI50 (A498)?
A: 1.35 µM

Q: What about the TGI (A498; read-out: pTGI (converted)) of the same molecule?
A: 3.24 µM

Q: And the GI50 (IGROV-1)?
A: 0.776 µM

Q: And the CC50 (IGROV-1; [10])?
A: 5.37 µM

Q: What about the TGI (IGROV-1; read-out: pTGI (converted)) of the same molecule?
A: 2.19 µM

Q: And the GI50 [3]?
A: 0.38 µM

Q: And the CC50 [3, 10]?
A: > 100 µM

Q: What about the TGI ([3]; read-out: pTGI (converted)) of the same molecule?
A: 3.31 µM

Q: And the CC50 (NCI-H23)?
A: 20.4 µM

Q: And the GI50 (SK-OV-3)?
A: 1.86 µM

Q: What about the CC50 (SK-OV-3; [10]) of the same molecule?
A: 8.71 µM

Q: What about the TGI (SK-OV-3; read-out: pTGI (converted)) of the same molecule?
A: 3.98 µM

Q: And the GI50 [4]?
A: 1.23 µM

Q: What about the CC50 [4, 10] of the same molecule?
A: 9.33 µM

Q: What about the TGI ([4]; read-out: pTGI (converted)) of the same molecule?
A: 3.39 µM

Q: What about the CC50 [5] of the same molecule?
A: > 100 µM

Q: And the GI50 (SK-MEL-5)?
A: 1.62 µM

Q: And the CC50 (SK-MEL-5; [10])?
A: 5.75 µM

Q: What about the TGI (SK-MEL-5; read-out: pTGI (converted)) of the same molecule?
A: 3.09 µM

Q: And the GI50 [6]?
A: 1.17 µM

Q: And the CC50 [6, 10]?
A: 5.62 µM

Q: What about the TGI ([6]; read-out: pTGI (converted)) of the same molecule?
A: 2.04 µM

Q: What about the LC50 (concentration killing 50% of cells) [7] of the same molecule?
A: 16.6 µM

Q: What about the GI50 [8] of the same molecule?
A: 0.631 µM

Q: And the LC50 [8]?
A: 6.46 µM

Q: And the TGI ([8]; read-out: pTGI (converted))?
A: 2.24 µM

Q: And the GI50 (SK-MEL-2)?
A: 2.29 µM

Q: And the CC50 (SK-MEL-2; [10])?
A: 14.8 µM

Q: What about the TGI (SK-MEL-2; read-out: pTGI (converted)) of the same molecule?
A: 5.01 µM

Q: And the “diameter of the inhibition zone (DIZ)” value (Candida albicans)?
A: 0 mm

Q: What about the Retention_time of the same molecule?
A: 0.938 min

Q: What about the GI50 (DU-145) of the same molecule?
A: 0.955 µM

Q: What about the LC50 (DU-145) of the same molecule?
A: 4.9 µM

Q: What about the TGI (DU-145; read-out: pTGI (converted)) of the same molecule?
A: 2.19 µM

Q: What about the CC50 (SNB-19) of the same molecule?
A: 56.2 µM

Q: And the GI50 (NCI-H226)?
A: 1.62 µM

Q: What about the TGI (NCI-H226; read-out: pTGI (converted)) of the same molecule?
A: 3.63 µM

Q: What about the GI50 [9] of the same molecule?
A: 0.589 µM

Q: And the LC50 [9]?
A: 30.9 µM

Q: And the TGI ([9]; read-out: pTGI (converted))?
A: 3.8 µM

Q: What about the GI50 (SK-MEL-28) of the same molecule?
A: 2.09 µM

Q: What about the CC50 (SK-MEL-28; [10]) of the same molecule?
A: 12 µM

Q: And the TGI (SK-MEL-28; read-out: pTGI (converted))?
A: 4.68 µM
